For series [1], the system named is Staphylococcus aureus. Nature of the series: Antibacterial activity against methicillin-resistant Staphylococcus aureus ATCC 43300 infected in Albino guiena pig assessed as decrease in planktonic bacterial counts in cage fluid at 12.5 mg/kg after measured on day 10 postinfection. The series is classed as functional. Summed up:
(§1)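 Guinea pig subcutaneous cage model infected with 2 × 10^4 CFU MRSA. Intraperitoneal dosing every 12 h for 4 days, starting day 1. Cage-fluid CFU counted on day 1, day 4 (before last dose) and day 10. Δlog10 CFU/ml is day 4 or day 10 minus day 1. Quantification limit 1,000 CFU/ml; negatives set to 3 log10. Median and IQR.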

Series [2] concerns Staphylococcus aureus. Nature of the series: Antibacterial activity against methicillin-resistant Staphylococcus aureus ATCC 43300 infected in Albino guiena pig assessed as no. of culture-negative cage fluid samples at 12.5 mg/kg measured on day 4 postinfection. It is filed as functional. Summed up:
(§2)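 Same guinea pig cage infection and intraperitoneal 4-day, twice-daily regimen. Cage fluid cultured on day 4 and day 10. Result is the number of cage fluid samples without detectable MRSA growth over the total cages per group.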

The subject of series [3] is Staphylococcus aureus. Description: Antibacterial activity against methicillin-resistant Staphylococcus aureus ATCC 43300 infected in Albino guiena pig assessed as no. of culture-negative cage fluid samples at 12.5 mg/kg measured on day 10 postinfection. The series is classed as functional. Summed up: as §2
The test system of series [4] is Staphylococcus aureus. Nature of the series: Antibacterial activity against methicillin-resistant Staphylococcus aureus ATCC 43300 infected in Albino guiena pig assessed as decrease in planktonic bacterial counts in cage fluid at 12.5 mg/kg measured on day 4 postinfection. It is filed as functional. Summed up:
as §1

Series [5] in a line: AUC (0 to 24 hrs) in cage fluid of Albino guiena pig at 12.5 mg/kg, ip. As to conditions: guinea pig. The series is classed as ADME, organism-based, Cavia porcellus. Also on record: time < 24 hr, dose 12.5 mg/kg, route intraperitoneal.
Series [6] can be described thus: Tmax in cage fluid of Albino guiena pig at 12.5 mg/kg, ip. It is filed as ADME, organism-based, Cavia porcellus. Set-up: dose 12.5 mg/kg, route intraperitoneal. As to conditions: guinea pig.
The nature of series [7]: Cmin in cage fluid of Albino guiena pig at 12.5 mg/kg, ip after 12 hrs. The series is classed as ADME, organism-based, Cavia porcellus. Set-up: dose 12.5 mg/kg, route intraperitoneal. To be noted: guinea pig, read-out: Cmin.
Series [8] in a line: Cmax in cage fluid of Albino guiena pig at 12.5 mg/kg, ip after 12 hrs. It is filed as ADME, organism-based, Cavia porcellus, Interstitial fluid. Also on record: dose 12.5 mg/kg, route intraperitoneal. As to conditions: guinea pig.
Series [9] relates to Staphylococcus aureus. Description: Antibacterial activity against 1 x10'6 to 5 x10^6 CFU/ml methicillin-resistant Staphylococcus aureus ATCC 43300 assessed as percent resistant isolates at MIC after 24 hrs by time kill study. The series is classed as functional.
Series [10] deals with Staphylococcus aureus. Description: Antibacterial activity against 1 x10'6 to 5 x10^6 CFU/ml methicillin-resistant Staphylococcus aureus ATCC 43300 assessed as bacterial regrowth after 24 hrs by time kill study. It is filed as functional, organism-based. Summed up: (§3)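 MRSA inoculum of 1 × 10^6 to 5 × 10^6 CFU/ml in 10 ml Mueller-Hinton broth. Drug at 1× and 4× MIC; drug-free growth control. Incubated at 37°C. Aliquots plated on Mueller-Hinton agar at 0, 6 and 24 h. Quantification limit 200 CFU/ml. Mean log10 CFU/ml reduction ± SD.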

The subject of series [11] is Staphylococcus aureus. Description: Antibacterial activity against 1 x10'6 to 5 x10^6 CFU/ml methicillin-resistant Staphylococcus aureus ATCC 43300 assessed as log decrease in bacterial count at 4 times MIC after 6 hrs by time kill study. The series is classed as functional. In short, it runs like this:
as §3

The subject of series [12] is Staphylococcus aureus. Description: Antibacterial activity against 1 x10'6 to 5 x10^6 CFU/ml methicillin-resistant Staphylococcus aureus ATCC 43300 assessed as log decrease in bacterial count at MIC after 6 hrs by time kill study. The series is classed as functional. Summed up:
as §3

For series [13], the system named is Staphylococcus aureus. Nature of the series: Antibacterial activity against methicillin-resistant Staphylococcus aureus ATCC 43300 during stationary growth phase by macrodilution method. The series is classed as functional.
For series [14], the system named is Staphylococcus aureus. Nature of the series: Antibacterial activity against methicillin-resistant Staphylococcus aureus ATCC 43300 during logarithmic growth phase by macrodilution method. The series is classed as functional.
The test system of series [15] is Staphylococcus aureus. Description: Antibacterial activity against methicillin-resistant Staphylococcus aureus ATCC 43300 by macrodilution method. It is filed as functional. In short, it runs like this:
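Broth macrodilution MIC in Mueller-Hinton broth per CLSI. Inoculum 1 × 10^5 to 5 × 10^5 CFU/ml. Ten twofold drug dilutions, 18 h at 37°C without shaking. MIC is the lowest concentration with no visible growth. Triplicate.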

Values after ≈ are worked out from the molar mass of the structure shown. Active and inactive are the calls of the source. No cut-off for these calls is given here.

Take `CO[C@H]1/C=C/O[C@@]2(C)Oc3c(C)c(O)c4c(O)c(c(/C=N/N5CCN(C)CC5)c(O)c4c3C2=O)NC(=O)/C(C)=C\C=C\[C@H](C)[C@H](O)[C@@H](C)[C@@H](O)[C@@H](C)[C@H](OC(C)=O)[C@@H]1C` [RIFAMPIN]: the log10CFU/ml in the series on Staphylococcus aureus [1] is listed as less than 3; in the series on Staphylococcus aureus [4], 3.1; in the series with Staphylococcus aureus [11], 0.5; in the series with Staphylococcus aureus [12], 0.5. For the same molecule, the Activity in the series on Staphylococcus aureus [2] amounted to 50%; in the series with Staphylococcus aureus [3], 92%; in the series with Staphylococcus aureus [9] it was 94%. Moreover, in [5], the AUC(0-t) at 24 h was 4600 ng·h/mL. In addition, in [6], the Tmax stood at 2.1 h. The concentration at 12 h in series [7] amounted to 100 ng/mL. The same molecule yielded a Cmax in [8] of 1000 ng/mL. Moreover, the outcome in the series with Staphylococcus aureus [10] was inactive. Further, the MBC is 2.5 µg/mL (≈ 3.04 µM) against Staphylococcus aureus [13] and 0.08 µg/mL (≈ 0.0972 µM) in the series with Staphylococcus aureus [14]. It took 0.01 µg/mL (≈ 0.0122 µM) to inhibit growth against Staphylococcus aureus [15] (MIC).

Broadly, the AUC(0-t) is exposure summed from dosing to a finite time, without extrapolation to infinity. By Tmax is commonly meant the time from dosing to the highest level. Usually Cmax stands for the peak of the concentration-time curve. As usually defined, the MBC is the lowest tested concentration that kills the bacteria rather than only halting them. The low end stands for more potent killing, the high end for less potent killing. As usually defined, the MIC is the lowest concentration that inhibits growth of the organism. A higher MIC goes with a less susceptible organism.

(Values after ChEMBL document CHEMBL1629645 (Antimicrob Agents Chemother, 2009).)
